According to ChEMBL document CHEMBL1955776, “Synthesis and biological evaluation of sulfonyl acrylonitriles as novel inhibitors to peritoneal carcinomatosis” (Bioorg Med Chem Lett, 2012):
pIC50: −log10 of the molar value. Activity calls are given as the source filed them. The rule behind the calls is not given here.

Legend:
A2780 [1] = assay: Antitumor activity against human A2780 cells co-cultured with mesothelial cell monolayers using D-luciferin as substrate at 10 uM by firefly luciferase reporter gene assay relative to control; assay type: functional
Summary of the method: (§1)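 Luciferase-tagged cancer cells were treated in suspension at a final 10 μM, then overlaid on confluent mesothelial monolayers. Adherent surviving cells were read by D-luciferin bioluminescence, taken as living cell number. Efficacy = luminescence with analog / luminescence with DMSO; mean ± SEM, n = 3.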

SK-OV-3 [2] = assay: Antitumor activity against human SKOV3 cells co-cultured with mesothelial cell monolayers using D-luciferin as substrate at 10 uM by firefly luciferase reporter gene assay relative to control; assay type: functional; summary of the method: as §1
[3] = Antitumor activity against human SU86 cells co-cultured with mesothelial cell monolayers using D-luciferin as substrate at 10 uM by firefly luciferase reporter gene assay relative to control; assay type: functional; summary of the method: as §1
BXPC-3 [4] = assay: Antitumor activity against human BxPC3 cells co-cultured with mesothelial cell monolayers using D-luciferin as substrate at 10 uM by firefly luciferase reporter gene assay relative to control; assay type: functional; summary of the method: as §1
SK-OV-3 [5] = assay: Antitumor activity against human SKOV3 cells co-cultured with mesothelial cell monolayers by firefly luciferase reporter gene assay; assay type: functional, cell-based
Summary of the method: (§2)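 Co-culture implantation model: cancer cells carrying a constitutive firefly luciferase plasmid were held in suspension with analog, then overlaid on confluent mesothelial cell monolayers. Cells that adhered and survived were read by bioluminescence with D-luciferin. IC50 values came from concentration–response runs and are reported as mean ± SEM.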

BXPC-3 [6] = assay: Antitumor activity against human BxPC3 cells co-cultured with mesothelial cell monolayers by firefly luciferase reporter gene assay; assay type: functional, cell-based; summary of the method: as §2
[7] = Antitumor activity against human SU86 cells co-cultured with mesothelial cell monolayers by firefly luciferase reporter gene assay; assay type: functional, cell-based; summary of the method: as §2
A2780 [8] = assay: Antitumor activity against human A2780 cells co-cultured with mesothelial cell monolayers by firefly luciferase reporter gene assay; assay type: functional, cell-based; summary of the method: as §2
SK-OV-3 [9] = assay: Induction of apoptosis in human SKOV3 cells co-cultured with mesothelial cell monolayers assessed as PARP cleavage at 7.5 uM after 5 hrs by Western blot analysis; assay type: functional, cell-based
A2780 [10] = assay: Antitumor activity against human A2780 cells xenografted in nu/nu mouse peritoneal carcinomatosis model assessed as inhibition of intraperitoneal implantation at 5 mg/kg, ip administered every 3 days for 14 days by luciferase reporter gene assay; assay type: functional, organism-based; parameters: dose 5 mg/kg
Summary of the method: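 Athymic 5-week-old female nu/nu mice were randomized to 5 mg/kg drug IP or an equal volume of vehicle (4:1 PEG400:EtOH), given 4 h before IP injection of 1.5 × 10^6 A2780-luc cells, then every three days for 14 days. Implants were imaged weekly by bioluminescence after IP D-luciferin. Day-14 abdominal signal was compared with vehicle controls.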

Mus musculus = assay: Toxicity in human A2780 cells xenografted nu/nu mouse at 5 mg/kg, ip administered every 3 days for 14 days; assay type: organism-based; parameters: dose 5 mg/kg, route intraperitoneal; settings: in vivo
Summary of the method: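 Body weight was followed in athymic female nu/nu mice carrying IP A2780-luc cells and given 5 mg/kg IP in 4:1 PEG400:EtOH, starting 4 h before cell injection and repeated every three days over 14 days.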

[11] = molecular target: CASP8 and FADD-like apoptosis regulator (Homo sapiens) (UniProt O15519); assay: Inhibition of cFLIP-L in human SU86 cells assessed as restoration of death receptor signaling-mediated apoptosis; assay type: cell-based
Chain of CASP8 and FADD-like apoptosis regulator (Homo sapiens) (O15519 whole entry, looked up): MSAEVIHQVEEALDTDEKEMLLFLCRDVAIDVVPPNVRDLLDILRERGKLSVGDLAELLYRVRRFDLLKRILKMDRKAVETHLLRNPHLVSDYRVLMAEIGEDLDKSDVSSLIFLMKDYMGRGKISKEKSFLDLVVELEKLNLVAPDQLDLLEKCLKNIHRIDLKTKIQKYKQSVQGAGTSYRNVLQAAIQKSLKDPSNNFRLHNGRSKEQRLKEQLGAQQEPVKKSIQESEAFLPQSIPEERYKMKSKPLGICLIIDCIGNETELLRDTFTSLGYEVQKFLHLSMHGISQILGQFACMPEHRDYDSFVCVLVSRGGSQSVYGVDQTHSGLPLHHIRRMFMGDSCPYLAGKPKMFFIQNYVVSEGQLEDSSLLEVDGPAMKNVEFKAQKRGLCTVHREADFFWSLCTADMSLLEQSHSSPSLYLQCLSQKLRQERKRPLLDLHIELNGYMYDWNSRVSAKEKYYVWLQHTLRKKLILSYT

[12] = molecular target: CASP8 and FADD-like apoptosis regulator (Homo sapiens) (UniProt O15519); assay: Inhibition of cFLIP-L in human BxPC3 cells assessed as restoration of death receptor signaling-mediated apoptosis; assay type: cell-based; settings: BXPC-3
[13] = molecular target: CASP8 and FADD-like apoptosis regulator (Homo sapiens) (UniProt O15519); assay: Inhibition of cFLIP-L in human A2780 cells assessed as restoration of death receptor signaling-mediated apoptosis; assay type: cell-based
[14] = molecular target: CASP8 and FADD-like apoptosis regulator (Homo sapiens) (UniProt O15519); assay: Inhibition of cFLIP-L in human SKOV3 cells assessed as restoration of death receptor signaling-mediated apoptosis; assay type: cell-based; settings: SK-OV-3

| SMILES | Ratio (A2780 [1]) | Ratio (SK-OV-3 [2]) | Ratio [3] | Ratio (BXPC-3 [4]) | pIC50 (SK-OV-3 [5]) | pIC50 (BXPC-3 [6]) | pIC50 [7] | pIC50 (A2780 [8]) | Activity (SK-OV-3 [9]) | inhibition (A2780 [10]) | Activity (Mus musculus) | inhibition [11] | inhibition [12] | inhibition [13] | inhibition [14] |
| --- | --- | --- | --- | --- | --- | --- | --- | --- | --- | --- | --- | --- | --- | --- | --- |
| CC(C)(C(=O)O)c1ccc(S(=O)(=O)/C=C/C#N)cc1 | 1.08 | 1.07 | 0.89 | 0.92 |  |  |  |  |  |  |  |  |  |  |  |
| CC(C)(C(=O)NCc1ccccn1)c1ccc(S(=O)(=O)/C=C/C#N)cc1 | 0.05 | 0.47 | 0.29 | 0.24 |  |  |  |  |  |  |  |  |  |  |  |
| CC(C)(C(=O)N1CCOCC1)c1ccc(S(=O)(=O)/C=C/C#N)cc1 | 0.66 | 1.01 | 0.94 | 0.85 |  |  |  |  |  |  |  |  |  |  |  |
| COc1cccc(NC(=O)C(C)(C)c2ccc(S(=O)(=O)/C=C/C#N)cc2)c1 | 0.55 | 0.98 | 0.65 | 0.62 | 4.96 | 5.39 | 5.14 | 5.62 | Active |  |  |  |  |  |  |
| C#CCNC(=O)C(C)(C)c1ccc(S(=O)(=O)/C=C/C#N)cc1 | 0.63 | 0.93 | 0.65 | 0.64 |  |  |  |  |  |  |  |  |  |  |  |
| CC(C)(C(=O)Nc1ccccc1)c1ccc(S(=O)(=O)/C=C/C#N)cc1 | 0.17 | 0.55 | 0.52 | 0.22 | 5.00 | 5.39 | 5.12 | 5.57 | Active | Active | Non-toxic |  |  |  |  |
| CCOC(=O)/C=C/S(=O)(=O)c1ccc(C(C)(C)C)cc1 | 0.39 | 0.67 | 0.52 | 0.2 |  |  |  |  |  |  |  |  |  |  |  |
| C=CS(=O)(=O)c1ccc(C(C)(C)C)cc1 | 1.16 | 1.05 | 0.8 | 0.84 |  |  |  |  |  |  |  |  |  |  |  |
| CC(C)(C(=O)NC1CCCCC1)c1ccc(S(=O)(=O)/C=C/C#N)cc1 | 0.2 | 0.6 | 0.43 | 0.22 |  |  |  |  |  |  |  |  |  |  |  |
| CC(C)(C)c1ccc(S/C=C/C#N)cc1 | 1.06 | 0.92 | 1.03 | 1.08 |  |  |  |  |  | inactive | Non-toxic |  |  |  |  |
| CC(C)(C(=O)N1CCCCC1)c1ccc(S(=O)(=O)/C=C/C#N)cc1 | 0.08 | 0.51 | 0.51 | 0.25 |  |  |  |  |  |  |  |  |  |  |  |
| CC(C)(C(=O)NCc1ccc(Cl)cc1)c1ccc(S(=O)(=O)/C=C/C#N)cc1 | 0.15 | 0.63 | 0.43 | 0.27 | 4.94 | 5.39 | 5.06 | 5.47 | Active |  |  |  |  |  |  |
| CC(C)(C)c1ccc(S(=O)(=O)/C=C/C#N)cc1 [BAY-11-7085] | 0.04 | 0.32 | 0.13 | 0.07 | 5.12 | 5.43 | 5.23 | 5.59 | Active | Active | Non-toxic | Active | Active | Active | Active |
| CC(C)(C)c1ccc(S(=O)(=O)/C=C/c2ccccc2)cc1 | 1.13 | 1.17 | 0.97 | 1.01 |  |  |  |  |  |  |  |  |  |  |  |
| CN1CCN(C(=O)C(C)(C)c2ccc(S(=O)(=O)/C=C/C#N)cc2)CC1 | 0.95 | 1.09 | 0.95 | 0.98 |  |  |  |  |  |  |  |  |  |  |  |
| CC(C)CNC(=O)C(C)(C)c1ccc(S(=O)(=O)/C=C/C#N)cc1 | 0.05 | 0.47 | 0.29 | 0.24 | 4.89 | 5.38 | 5.12 | 5.48 | Active | Active | Non-toxic |  |  |  |  |
| C/C=C/S(=O)(=O)c1ccc(C(C)(C)C)cc1 | 1.15 | 1.08 | 0.99 | 0.99 |  |  |  |  |  |  |  |  |  |  |  |
| CC(C)(C)c1ccc(S(=O)(=O)/C=C/C(N)=O)cc1 | 0.77 | 0.5 | 0.59 | 0.44 |  |  |  |  |  |  |  |  |  |  |  |
